Data reported in ChEMBL document CHEMBL1275449, “Potent in vitro antifungal activities of naturally occurring acetylenic acids” (Antimicrob Agents Chemother, 2008).
Active and inactive are the calls of the source. The rule behind the calls is not given here.

Experiments:
[1] = system: Aspergillus fumigatus; test: Antifungal activity against Aspergillus fumigatus ATCC 204305 after 48 h by CLSI method; details: ATCC 204305, 48 h
[2] = system: Aspergillus fumigatus; test: Antifungal activity against Aspergillus fumigatus ATCC 90906 after 48 h by CLSI method; details: ATCC 90906, 48 h
[3] = system: Cryptococcus neoformans; test: Antifungal activity against Cryptococcus neoformans ATCC 66031 at 162.1 uM after 72 hrs by CLSI method; format: functional, organism-based
Method in brief: (§1)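 SD broth replaced RPMI because growth in RPMI was poor; other CLSI conditions were kept. Inoculum was 1.5 × 10³ CFU/ml from colonies on SD agar, checked by plating. Twofold serial dilutions (11 concentrations) in 20% DMSO-saline were tested in duplicate. OD530 was read before and after incubation at 35°C for 72 h. Percent growth gave IC50; the MIC is the lowest concentration with no detectable growth.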

[4] = system: Vero; test: Cytotoxicity against African green monkey Vero cells up to 32 uM by neutral red method; format: cell-based; details: chlorocebus sabaeus
Method in brief: (§2)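 Neutral red uptake cytotoxicity, top concentration 32 μM.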

[5] = system: Candida albicans; test: Antifungal activity against Fluconazole resistant Candida albicans clinical isolate 1 after 48 hrs by CLSI method; format: functional, organism-based
Method in brief: (§3)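 CLSI broth microdilution. Colonies from 24–72 h SD agar suspended in saline and sized by OD630 standard curve. Inoculum 1.5 × 10³ CFU/ml (final) in RPMI 1640 (0.2% dextrose, 0.03% glutamine, 0.165 M MOPS, pH 7.0). Twofold dilutions (11 levels) from 20% DMSO-saline, in duplicate. 35°C for 48 h, OD530 read before and after. IC50 fitted from % growth. MIC: no detectable growth. MFC: subculture onto SD agar.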

[6] = system: Candida albicans; test: Antifungal activity against Candida albicans ATCC 60193 at 162.1 uM after 48 hrs by CLSI method; format: functional, organism-based
Method in brief: (§4)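 Candida inocula came from 24–72-h SD agar colonies suspended in saline. They were diluted by OD630 standard curve into RPMI 1640 (0.2% dextrose, 0.03% glutamine, 0.165 M MOPS, pH 7.0) to 1.5 × 10³ CFU/ml. Compounds were run as 11 twofold dilutions in 20% DMSO-saline, in duplicate, at 35°C for 48 h, with OD530 read before and after. Percent growth at the top concentration, IC50, MIC, and MFC (SD agar plating) were derived.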

[7] = system: Candida albicans; test: Antifungal activity against Fluconazole resistant Candida albicans isolate 1 at 162.1 uM after 48 hrs by CLSI method; format: functional, organism-based
Method in brief: (§5)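 Candida in CLSI broth microdilution. Saline colony suspension set to 1.5 × 10³ CFU/ml (final) in MOPS-buffered RPMI 1640, pH 7.0. Test agent given as twofold serial dilutions in 20% DMSO-saline, duplicate wells. 35°C for 48 h. Growth read as OD530 before and after incubation. Percent inhibition scored at the highest test concentration.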

[8] = system: Candida albicans; test: Antifungal activity against Candida albicans ATCC 14053 after 48 hrs by CLSI method; format: functional, organism-based; details: ATCC 14053, 48 h
Method in brief: as §3

[9] = system: Pichia kudriavzevii; test: Antifungal activity against Candida krusei ATCC 6258 at 162.1 uM after 48 hrs by CLSI method; format: functional, organism-based
Method in brief: as §4

[10] = system: Aspergillus fumigatus; test: Antifungal activity against Aspergillus fumigatus ATCC 204305 at 162.1 uM after 48 hrs by CLSI method; format: functional, organism-based
[11] = system: Aspergillus flavus; test: Antifungal activity against Aspergillus flavus ATCC 204304 at 162.1 uM after 48 hrs by CLSI method; format: functional, organism-based
[12] = system: Trichophyton mentagrophytes; test: Antifungal activity against Trichophyton mentagrophytes ATCC 9533 at 162.1 uM after 5 days by CLSI method; format: functional, organism-based
[13] = system: Candida albicans; test: Antifungal activity against Candida albicans ATCC 32354 after 48 hrs by CLSI method; format: functional, organism-based; details: ATCC 32354, 48 h
Method in brief: as §3

[14] = system: Candida albicans; test: Antifungal activity against Candida albicans ATCC 90028 after 48 hrs by CLSI method; format: functional, organism-based; details: ATCC 90028, 48 h
Method in brief: as §3

[15] = system: Candida albicans; test: Antifungal activity against Fluconazole resistant Candida albicans clinical isolate 17 after 48 hrs by CLSI method; format: functional, organism-based
Method in brief: as §3

[16] = system: Trichophyton mentagrophytes; test: Antifungal activity against Trichophyton mentagrophytes ATCC MYA-4439 at 162.1 uM after 5 days by CLSI method; format: functional, organism-based
[17] = system: Aspergillus niger; test: Antifungal activity against Aspergillus niger ATCC 16404 at 162.1 uM after 48 hrs by CLSI method; format: functional, organism-based
[18] = system: KB; test: Cytotoxicity against human KB cells up to 32 uM by neutral red method; format: cell-based
Method in brief: as §2

[19] = system: Candida albicans; test: Antifungal activity against Candida albicans ATCC 200955 after 48 hrs by CLSI method; format: functional, organism-based; details: ATCC 200955, 48 h
Method in brief: as §3

[20] = system: SK-OV-3; test: Cytotoxicity against human SKOV3 cells up to 32 uM by neutral red method; format: cell-based
Method in brief: as §2

[21] = system: Candida parapsilosis; test: Antifungal activity against Candida parapsilosis ATCC 22019 at 162.1 uM after 48 hrs by CLSI method; format: functional, organism-based
Method in brief: (§6)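 Yeast suspensions made from 3-5 colonies off 24-72 h SD agar plates in saline. They were diluted by OD630 standard curve in RPMI 1640 (0.2% dextrose, 0.03% glutamine, 0.165 M MOPS, pH 7.0) to 1.5 × 10³ CFU/ml. Twofold dilutions (11 concentrations, 20% DMSO-saline) run in duplicate. OD530 read before and after 35°C, 48 h. Line values are top test concentrations; no-growth endpoints give MIC/MFC.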

[22] = system: Candida albicans; test: Antifungal activity against Candida albicans ATCC 14053 at 162.1 uM after 48 hrs by CLSI method; format: functional, organism-based
[23] = system: Nakaseomyces glabratus; test: Antifungal activity against Candida glabrata ATCC 90030 at 162.1 uM after 48 hrs by CLSI method; format: functional, organism-based
Method in brief: as §4

[24] = system: Trichophyton rubrum; test: Antifungal activity against Trichophyton rubrum ATCC 10218 at 162.1 uM after 5 days by CLSI method; format: functional, organism-based
[25] = system: Trichophyton rubrum; test: Antifungal activity against Trichophyton rubrum ATCC MYA-4438 at 162.1 uM after 5 days by CLSI method; format: functional, organism-based
[26] = system: Trichophyton mentagrophytes; test: Antifungal activity against Trichophyton mentagrophytes ATCC MYA-4439 by CLSI method; format: functional, organism-based
Method in brief: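 Growth scraped from 1- to 6-week-old potato dextrose slants and filtered through Miracloth. Diluted in 5% Alamar blue-RPMI 1640 (MOPS pH 7.0) to 2.7 × 10⁴ CFU/ml. Eleven twofold dilutions in duplicate. Fluorescence at 544 nm excitation/590 nm emission read before and after 35°C, 5 days. IC50 fitted from percent growth. MIC taken as no detectable growth; MFC from clear or blue wells plated on PD agar.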

[27] = system: Candida albicans; test: Antifungal activity against Candida albicans ATCC 200955 at 162.1 uM after 48 hrs by CLSI method; format: functional, organism-based
Method in brief: as §4

[28] = system: Cryptococcus neoformans; test: Antifungal activity against Cryptococcus neoformans ATCC 90113 at 162.1 uM after 72 hrs by CLSI method; format: functional, organism-based
Method in brief: as §1

[29] = system: Candida albicans; test: Antifungal activity against Candida albicans ATCC 90028 at 162.1 uM after 48 hrs by CLSI method; format: functional, organism-based
Method in brief: as §4

[30] = system: Candida albicans; test: Antifungal activity against Candida albicans ATCC 60193 after 48 hrs by CLSI method; format: functional, organism-based; details: ATCC 60193, 48 h
Method in brief: as §3

[31] = system: Candida albicans; test: Antifungal activity against Fluconazole resistant Candida albicans isolate 17 at 162.1 uM after 48 hrs by CLSI method; format: functional, organism-based
Method in brief: as §5

[32] = system: SK-MEL; test: Cytotoxicity against human SK-MEL cells up to 32 uM by neutral red method; format: cell-based
Method in brief: as §2

[33] = system: LLC-PK1; test: Cytotoxicity against pig LLC-PK1 cells up to 32 uM by neutral red method; format: cell-based, Sus scrofa
Method in brief: as §2

[34] = system: Aspergillus fumigatus; test: Antifungal activity against Aspergillus fumigatus ATCC 90906 at 162.1 uM after 48 hrs by CLSI method; format: functional, organism-based
[35] = system: BT-549; test: Cytotoxicity against human BT549 cells up to 32 uM by neutral red method; format: cell-based
Method in brief: as §2

[36] = system: Candida albicans; test: Antifungal activity against Candida albicans ATCC 32354 at 162.1 uM after 48 hrs by CLSI method; format: functional, organism-based
Method in brief: as §4

[37] = system: Candida tropicalis; test: Antifungal activity against Candida tropicalis ATCC 750 at 162.1 uM after 48 hrs by CLSI method; format: functional, organism-based
Method in brief: as §6

[38] = system: Pichia kudriavzevii; test: Antifungal activity against Candida krusei ATCC 6258 after 48 hrs by CLSI method; format: functional, organism-based; details: ATCC 6258, 48 h
Method in brief: as §4

CCCCCCCCCCCCCC#CCCCCC(=O)O [6-ICOSYNOIC ACID]
IC50 [1]: 32.3 µM | IC50 [2]: 81 µM | Activity [3]: inactive | Activity [4]: Non-toxic | IC50 [5]: 86.6 µM | Activity [6]: inactive | Activity [7]: inactive | IC50 [8]: > 162 µM | Activity [9]: inactive | Activity [10]: inactive | Activity [11]: inactive | Activity [12]: inactive | IC50 [13]: > 162 µM | IC50 [14]: 67.3 µM | IC50 [15]: 55 µM | Activity [16]: inactive | Activity [17]: inactive | Activity [18]: Non-toxic | IC50 [19]: 53.4 µM | Activity [20]: Non-toxic | Activity [21]: inactive | Activity [22]: inactive | Activity [23]: inactive | Activity [24]: inactive | Activity [25]: inactive | IC50 [26]: > 162 µM | Activity [27]: inactive | Activity [28]: inactive | Activity [29]: inactive | IC50 [30]: 81 µM | Activity [31]: inactive | Activity [32]: Non-toxic | Activity [33]: Non-toxic | Activity [34]: inactive | Activity [35]: Non-toxic | Activity [36]: inactive | Activity [37]: inactive | IC50 [38]: 106 µM
